From ChEMBL document CHEMBL5030505, “Assessment of NR4A Ligands That Directly Bind and Modulate the Orphan Nuclear Receptor Nurr1” (J Med Chem, 2020)
Activity calls are given as the source filed them. The rule behind the calls is not given here.

How the values were obtained:
Format in all cases: cell-based
[1] = test system: PC-12; assay: Cytotoxicity against rat PC-12 cells assessed as reduction in cell viability at 5 to 100 uM incubated for 18 hrs by Cell titer-glo assay; settings: pc-12, 18 h, dose 5-100 µM
Summary of the method: (§1)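 Cells seeded at 1.5 million per 10-cm dish. Next day they were replated at 10,000 cells/well and rested 4 h. Ligand or vehicle (water, ethanol or DMSO, by ligand) was added in dose-response format in quadruplicate. After 18 h, viability was read by CellTiter-Glo luminescence. Data are mean ± s.e.m., generally representative of 2 independent experiments. One-way ANOVA versus vehicle.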

[2] = test system: HEK-293T; assay: Cytotoxicity against human HEK293T cells assessed as reduction in cell viability at 5 to 100 uM incubated for 18 hrs by Cell titer-glo assay; settings: dose 5-100 µM; summary of the method: as §1
[3] = test system: SKNBE2; assay: Modulation of Gal4-fused VP16 expressed in SKNBE2 cells co-transfected with UAS repoter gene assessed as decrease in luciferase activity at 5 to 100 uM incubated for 18 hrs by luciferase reporter gene assay; settings: Human alphaherpesvirus 2, filed as modulator, dose 5-100 µM
Summary of the method: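 Cells in 10-cm dishes were transfected with Gal4-VP16 expression plasmid (2 μg) plus 5xUAS-luciferase reporter (2 μg) for 18 h. They were replated at 10,000 cells/well for 4 h, then given ligand or vehicle (water, ethanol or DMSO) in quadruplicate for 18 h. Luciferase was read with Britelite Plus. Fold change is versus vehicle-treated cells, with one-way ANOVA versus vehicle.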

[4] = test system: PC-12; assay: Cytotoxicity against rat PC12 cells assessed as reduction in cell viability at 1.56 to 6.25 microM incubated for 18 hrs by Cell titer-glo assay; settings: pc-12, 18 h, dose 1.56-6.25 µM
Summary of the method: (§2)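 Cells seeded 1.5 million per 10-cm dish; next day replated at 10,000 cells/well in 384-well format, 4 h, then ligand or vehicle (water, ethanol or DMSO by ligand) added in quadruplicate for 18 h; viability read by CellTiter-Glo luminescence. Mean ± s.e.m. (n=4), generally 2 independent experiments; one-way ANOVA versus vehicle.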

[5] = test system: HEK-293T; assay: Cytotoxicity against human HEK293T cells assessed as reduction in cell viability at 1.56 to 6.25 microM incubated for 18 hrs by Cell titer-glo assay; settings: dose 1.56-6.25 µM; summary of the method: as §2
[6] = test system: SKNBE2; assay: Modulation of Gal4-fused VP16 expressed in SKNBE(2) cells co-transfected with UAS repoter gene assessed as decrease in luciferase activity at 1.56 to 6.25 uM incubated for 18 hrs by luciferase reporter gene assay; settings: Human alphaherpesvirus 2, filed as modulator, dose 1.56-6.25 µM
Summary of the method: (§3)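 Constitutive control: cells transfected (Lipofectamine 2000) with Gal4-VP16 expression plasmid (2 μg) plus 5xUAS-luciferase reporter (2 μg), 18 h; replated 10,000 cells/well, 4 h; ligand or vehicle in quadruplicate for 18 h; luciferase read by Britelite Plus; signal as fold change over vehicle-treated cells. Mean ± s.e.m. (n=4); one-way ANOVA versus vehicle.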

[7] = test system: PC-12; assay: Modulation of Gal4-fused VP16 expressed in PC12 cells co-transfected with UAS repoter gene assessed as decrease in luciferase activity at 1.56 to 6.25 uM incubated for 18 hrs by luciferase reporter gene assay; settings: Human alphaherpesvirus 2, filed as modulator, dose 1.56-6.25 µM; summary of the method: as §3
[8] = target: Nuclear receptor subfamily 4 group A member 2 (Homo sapiens) (UniProt P43354); assay: Modulation of full length human Nurr1 expressed in SKNBE(2) cells co-transfected with RXRalpha and luciferase reporter plasmid harboring NBRE response element assessed as decrease in luciferase activity at 1.56 to 6.25 uM incubated for 18 by luciferase reporter gene assay; settings: SKNBE2, filed as modulator, dose 1.56-6.25 µM, time 18.0 hrs
Sequence of Nuclear receptor subfamily 4 group A member 2 (Homo sapiens) (P43354 whole entry): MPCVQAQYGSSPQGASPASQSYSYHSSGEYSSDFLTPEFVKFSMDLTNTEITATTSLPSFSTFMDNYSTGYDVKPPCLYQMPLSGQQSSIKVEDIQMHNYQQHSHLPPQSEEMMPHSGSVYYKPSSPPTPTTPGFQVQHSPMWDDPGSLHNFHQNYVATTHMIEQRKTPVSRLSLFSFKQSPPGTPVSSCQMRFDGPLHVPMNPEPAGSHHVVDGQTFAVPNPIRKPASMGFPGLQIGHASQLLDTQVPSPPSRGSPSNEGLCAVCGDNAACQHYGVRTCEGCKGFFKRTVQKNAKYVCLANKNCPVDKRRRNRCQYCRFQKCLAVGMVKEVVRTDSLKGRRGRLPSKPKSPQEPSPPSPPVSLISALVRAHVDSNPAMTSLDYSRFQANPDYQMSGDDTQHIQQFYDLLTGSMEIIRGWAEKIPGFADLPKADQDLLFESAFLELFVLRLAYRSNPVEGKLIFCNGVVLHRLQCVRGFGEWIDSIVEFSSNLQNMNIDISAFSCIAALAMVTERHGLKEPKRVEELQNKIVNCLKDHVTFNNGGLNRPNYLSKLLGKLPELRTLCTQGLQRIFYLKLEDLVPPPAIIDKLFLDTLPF

[9] = target: Nuclear receptor subfamily 4 group A member 2 (Homo sapiens) (UniProt P43354); assay: Modulation of full length human Nurr1 expressed in PC12 cells co-transfected with RXRalpha and luciferase reporter plasmid harboring NurRE response element assessed as decrease in luciferase activity at 1.56 to 6.25 uM incubated for 18 by luciferase reporter gene assay; settings: PC-12, filed as modulator, dose 1.56-6.25 µM, time 18.0 hrs
[10] = target: Nuclear receptor subfamily 4 group A member 2 (Homo sapiens) (UniProt P43354); assay: Modulation of full length human Nurr1 expressed in PC12 cells co-transfected with RXRalpha and luciferase reporter plasmid harboring NBRE response element assessed as decrease in luciferase activity at 1.56 to 6.25 uM incubated for 18 by luciferase reporter gene assay; settings: PC-12, filed as modulator, dose 1.56-6.25 µM, time 18.0 hrs
[11] = target: Nuclear receptor subfamily 4 group A member 2 (Homo sapiens) (UniProt P43354); assay: Modulation of full length human Nurr1 expressed in PC12 cells co-transfected with RXRalpha and luciferase reporter plasmid harboring NBRE response element assessed as increase in luciferase activity at 1.56 to 6.25 uM incubated for 18 by luciferase reporter gene assay; settings: PC-12, filed as modulator, dose 1.56-6.25 µM, time 18.0 hrs
[12] = target: Nuclear receptor subfamily 4 group A member 2 (Homo sapiens) (UniProt P43354); assay: Modulation of full length human Nurr1 expressed in HEK293T cells co-transfected with RXRalpha and luciferase reporter plasmid harboring NBRE response element assessed as decrease in luciferase activity at 1.56 to 6.25 uM incubated for 18 by luciferase reporter gene assay; settings: filed as modulator, dose 1.56-6.25 µM, time 18.0 hrs
[13] = target: Nuclear receptor subfamily 4 group A member 2 (Homo sapiens) (UniProt P43354); assay: Modulation of full length human Nurr1 expressed in SKNBE(2) cells co-transfected with luciferase reporter plasmid harboring NurRE response element assessed as decrease in luciferase activity at 1.56 to 6.25 uM incubated for 18 by luciferase reporter gene assay; settings: SKNBE2, filed as modulator, dose 1.56-6.25 µM, time 18.0 hrs
Summary of the method: (§4)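 Cells transfected (Lipofectamine 2000, 18 h) with full-length Nurr1 expression plasmid (2 μg) and 3xNBRE- or 3xNurRE-luciferase reporter (6 μg), no internal control normalisation; replated 10,000 cells/well, 4 h; ligand or vehicle in quadruplicate for 18 h; Britelite Plus luminescence as fold change over vehicle. Mean ± s.e.m. (n=4); one-way ANOVA versus vehicle.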

[14] = target: Nuclear receptor subfamily 4 group A member 2 (Homo sapiens) (UniProt P43354); assay: Modulation of full length human Nurr1 expressed in SKNBE(2) cells co-transfected with luciferase reporter plasmid harboring NurRE response element assessed as increase in luciferase activity at 1.56 to 6.25 uM incubated for 18 by luciferase reporter gene assay; settings: SKNBE2, filed as modulator, dose 1.56-6.25 µM, time 18.0 hrs; summary of the method: as §4
[15] = target: Nuclear receptor subfamily 4 group A member 2 (Homo sapiens) (UniProt P43354); assay: Modulation of full length human Nurr1 expressed in SKNBE(2) cells co-transfected with luciferase reporter plasmid harboring NBRE response element assessed as increase in luciferase activity at 1.56 to 6.25 uM incubated for 18 by luciferase reporter gene assay; settings: SKNBE2, filed as modulator, dose 1.56-6.25 µM, time 18.0 hrs; summary of the method: as §4
[16] = target: Nuclear receptor subfamily 4 group A member 2 (Homo sapiens) (UniProt P43354); assay: Modulation of full length human Nurr1 expressed in PC12 cells co-transfected with luciferase reporter plasmid harboring NurRE response element assessed as increase in luciferase activity at 1.56 to 6.25 uM incubated for 18 by luciferase reporter gene assay; settings: PC-12, filed as modulator, dose 1.56-6.25 µM, time 18.0 hrs; summary of the method: as §4
[17] = target: Nuclear receptor subfamily 4 group A member 2 (Homo sapiens) (UniProt P43354); assay: Modulation of full length human Nurr1 expressed in HEK293T cells co-transfected with luciferase reporter plasmid harboring NurRE response element assessed as decrease in luciferase activity at 1.56 to 6.25 uM incubated for 18 by luciferase reporter gene assay; settings: filed as modulator, dose 1.56-6.25 µM, time 18.0 hrs; summary of the method: as §4
[18] = target: Nuclear receptor subfamily 4 group A member 2 (Homo sapiens) (UniProt P43354); assay: Modulation of full length human Nurr1 expressed in HEK293T cells co-transfected with luciferase reporter plasmid harboring NBRE response element assessed as decrease in luciferase activity at 1.56 to 6.25 uM incubated for 18 by luciferase reporter gene assay; settings: filed as modulator, dose 1.56-6.25 µM, time 18.0 hrs; summary of the method: as §4
[19] = target: Nuclear receptor subfamily 4 group A member 2 (Homo sapiens) (UniProt P43354); assay: Modulation of full length human Nurr1 expressed in HEK293T cells co-transfected with luciferase reporter plasmid harboring NBRE response element assessed as increase in luciferase activity at 1.56 to 6.25 uM incubated for 18 by luciferase reporter gene assay; settings: filed as modulator, dose 1.56-6.25 µM, time 18.0 hrs; summary of the method: as §4

Row | Compound | Activity [1] | Activity [2] | Activity [3] | Activity [4] | Activity [5] | Activity [6] | Activity [7] | Activity [8] | Activity [9] | Activity [10] | Activity [11] | Activity [12] | Activity [13] | Activity [14] | Activity [15] | Activity [16] | Activity [17] | Activity [18] | Activity [19]
1 | CCCCCCCC(=O)c1c(O)cc(O)cc1CC(=O)OCC [CYTOSPORONE B] | Toxic | Toxic | Active |  |  |  |  |  |  |  |  |  |  |  |  |  |  |  | 
2 | CC1=C(O)C(=O)C=C2C1=CC=C1[C@@]2(C)CC[C@@]2(C)[C@@H]3C[C@](C)(C(=O)O)CC[C@]3(C)CC[C@]12C [CELASTROL] |  |  |  | Toxic | Toxic | Active | Active | Active | Active | Active | Active | Active | Active | Active | Active | Active | Active | Active | Active
